Activity calls are given as the source filed them. The rule behind the calls is not given here.

In one assay the test system is Aphis gossypii. Briefly: Insecticidal activity against 3 day old Aphis gossypii (cotton aphid) in compound treated cabbage leaves at 600 microg/mL at 24 to 26 degC for 24 hr. It is filed as functional, organism-based. In short, it runs like this:
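Compound was dissolved in acetone/methanol/water (1:1:18). Cabbage leaves (~5 cm) bearing aphids were dipped for 5 s and air-dried, then held in Petri dishes. Dead aphids were counted. Solvent served as the negative control and thiacloprid as the positive reference.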

The nature of assay [1]: Displacement of fluorescent probe 1-NPN from Acyrthosiphon pisum (pea aphid) recombinant OBP2 by competitive binding assay.
Assay [2] deals with T1, Odorant-binding protein 1 (Acyrthosiphon pisum) (UniProt C1KUY1).
T1 sequence (whole entry): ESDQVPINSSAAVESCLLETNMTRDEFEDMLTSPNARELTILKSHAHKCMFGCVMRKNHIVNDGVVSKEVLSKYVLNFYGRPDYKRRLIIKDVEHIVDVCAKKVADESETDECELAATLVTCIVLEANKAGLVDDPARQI
Briefly: Displacement of fluorescent probe 1-NPN from Acyrthosiphon pisum (pea aphid) recombinant OBP1 by competitive binding assay. In short, it runs like this: (§1)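 Recombinant A. pisum OBP and the probe 1-NPN were each at 2 μM in 50 mM Tris-HCl, titrated with competitor to 2-16 μM final. Excitation was at 337 nm, with emission recorded at 380-450 nm and intensity read at the maximum (406-409 nm). The IC50 was taken as the concentration halving initial fluorescence, and Ki = IC50/(1+[1-NPN]/K1-NPN) using free 1-NPN.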

Assay [3] concerns the target T2, Odorant-binding protein 3 (Acyrthosiphon pisum) (UniProt C1KUY3).
T2 sequence (whole entry): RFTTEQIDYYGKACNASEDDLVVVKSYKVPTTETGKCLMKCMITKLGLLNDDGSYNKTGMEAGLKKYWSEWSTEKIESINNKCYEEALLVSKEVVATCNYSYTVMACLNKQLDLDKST
Briefly: Displacement of fluorescent probe 1-NPN from Acyrthosiphon pisum (pea aphid) recombinant OBP3 by competitive binding assay. A digest of the protocol: as §1

As to `CC(C)=CCC/C(C)=C/COC(=O)c1cc(-c2ccccc2)nn1-c1ccccc1`, in the assay with Aphis gossypii, the outcome was Active.
For the compound `CC(C)=CCC/C(C)=C/COC(=O)c1cc(-c2ccccc2)nn1-c1ccc([N+](=O)[O-])cc1`, the result in assay [1], in assay [2] and in assay [3] was Active.
On to `CCCc1cc(C(=O)OC/C=C(\C)CCC=C(C)C)n(C(C)(C)C)n1`, for which, in assay [3], the result was Active.
As to `CC(C)=CCC/C(C)=C/COC(=O)c1cc(C)nn1C(C)(C)C`, the result in assay [3] was Active.
As to `CC(C)=CCC/C(C)=C/COC(=O)c1cc(C(C)C)nn1-c1ccc([N+](=O)[O-])cc1`, the result in assay [1], in assay [2] and in assay [3] was Active.
With `CC(C)=CCC/C(C)=C/COC(=O)c1cc(C(C)C)nn1C(C)(C)C`, in assay [3], the result was Active.
Take `CC(C)=CCC/C(C)=C/COC(=O)c1cc(-c2ccccc2)nn1C(C)(C)C`: the result with Aphis gossypii was Active.
With `CC(C)=CCC/C(C)=C/COC(=O)c1c(F)cccc1F`, the result in assay [1], in assay [2] and in assay [3] was Active.
Take `CC(C)=CCC/C(C)=C/COC(=O)c1ccc(Br)cc1`: the outcome (with Aphis gossypii; in assay [1]; in assay [2]; in assay [3]) was Active.
`N#C/N=C1\SCCN1Cc1ccc(Cl)nc1`: the result in assay [3] was Active.
